Compound activity deposited in PubChem BioAssay by The Scripps Research Institute Molecular Screening Center.
Shown are actives, neighbours in structure and some others; about 1.9% of the full set was active somewhere.
PLC-beta3 inh = PLC-beta3 (human) inhibition, primary screen. Q01970. Purified PLC-beta3, fluorogenic substrate, fluorescence. inhibition, % at 12.2 µM. 370,000 tested, 0.18% active; in the data active means inhibition above about 11%;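 further: 0% = median of compound wells on plate and 100% = full blocker control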
HGIII-sPLA2 inh = Inhibits HGIII-sPLA2 liposome hydrolysis, primary screen; Q9NZ20; QFRET BODIPY PC-A2 liposome hydrolysis, fluorescence; inhibition, % at 12.2 µM; 370,000 tested, 0.56% active;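 active means inhibition above mean plus 3 SD of compounds lying within the high and low control bounds, cut at about 19% in these data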;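 further: 0% = median of test compound wells and 100% = no enzyme DMSO wells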
PLCg1 inh = blocks human PLC-gamma1 enzyme activity; 370,000 tested, 0.84% active; P19174; purified PLC-gamma1, fluorogenic substrate, fluorescence; inhibition, % at 12.2 µM; in the data active means inhibition above about 9.5%
Target sequence (P19174 whole entry, looked up): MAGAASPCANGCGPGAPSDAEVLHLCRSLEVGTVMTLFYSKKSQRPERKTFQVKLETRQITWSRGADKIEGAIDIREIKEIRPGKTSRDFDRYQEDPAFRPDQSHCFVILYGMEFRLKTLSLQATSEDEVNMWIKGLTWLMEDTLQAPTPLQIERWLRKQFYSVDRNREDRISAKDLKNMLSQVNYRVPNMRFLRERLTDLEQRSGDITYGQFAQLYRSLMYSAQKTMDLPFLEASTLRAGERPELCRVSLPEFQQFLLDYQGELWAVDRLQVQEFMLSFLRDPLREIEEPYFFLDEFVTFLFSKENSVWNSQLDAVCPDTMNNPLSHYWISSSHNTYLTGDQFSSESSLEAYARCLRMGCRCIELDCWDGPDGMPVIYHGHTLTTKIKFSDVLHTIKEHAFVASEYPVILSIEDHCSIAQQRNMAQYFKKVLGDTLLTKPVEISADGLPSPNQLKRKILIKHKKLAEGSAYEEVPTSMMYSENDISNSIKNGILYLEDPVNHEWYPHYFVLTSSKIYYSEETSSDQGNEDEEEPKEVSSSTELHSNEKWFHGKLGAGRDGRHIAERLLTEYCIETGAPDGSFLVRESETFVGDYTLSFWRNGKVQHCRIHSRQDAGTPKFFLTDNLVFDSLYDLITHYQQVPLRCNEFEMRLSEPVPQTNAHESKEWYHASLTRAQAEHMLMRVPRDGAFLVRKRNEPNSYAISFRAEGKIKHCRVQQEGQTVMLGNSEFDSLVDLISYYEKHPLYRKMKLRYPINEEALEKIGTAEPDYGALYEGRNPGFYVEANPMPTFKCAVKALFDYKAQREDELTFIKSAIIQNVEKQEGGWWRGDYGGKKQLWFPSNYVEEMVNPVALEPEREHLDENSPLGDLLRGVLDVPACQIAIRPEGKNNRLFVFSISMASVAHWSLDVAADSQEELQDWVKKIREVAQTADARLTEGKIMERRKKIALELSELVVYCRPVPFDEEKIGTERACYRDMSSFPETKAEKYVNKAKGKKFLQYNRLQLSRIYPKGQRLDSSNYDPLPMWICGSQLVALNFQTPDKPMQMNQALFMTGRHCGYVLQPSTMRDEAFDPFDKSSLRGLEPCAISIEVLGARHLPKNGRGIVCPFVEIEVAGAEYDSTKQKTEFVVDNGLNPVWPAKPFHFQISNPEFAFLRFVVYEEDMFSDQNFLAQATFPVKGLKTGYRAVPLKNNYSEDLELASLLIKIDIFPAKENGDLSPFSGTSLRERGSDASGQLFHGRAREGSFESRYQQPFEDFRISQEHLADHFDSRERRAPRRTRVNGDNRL
DAGLB inhibitor = diacylglycerol lipase beta (human) inhibition; 340,000 tested, 0.059% active; AID 504411; Q8NCG7; inhibition, % at 5.17 µM; HEK293T DAGLB membrane lysate, EnzChek fluorogenic substrate; in the data active means inhibition above about 34%;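 further: 0% = enzyme with vehicle and 100% = wells lacking enzyme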
TbMetRS inhib = blocks T. brucei methionyl-tRNA synthetase activity. purified T. brucei MetRS, ATP depletion, Kinase-Glo luminescence. inhibition, % at 11.9 µM. 360,000 tested, 0.4% active. AID 624268;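 active means inhibition above a per-plate cutoff of the control wells' mean inhibition plus 3 SD, cut at about 5.5% in these data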;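 further: 0% = DMSO wells median and 100% = median of wells with control inhibitor compound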
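Material: T. brucei methionyl-tRNA synthetase, purified; reagent: substrates ATP, L-methionine and bulk Escherichia coli tRNA; dosing: 11.9 µM single point; timing: 15 min plus 2 h at 25 °C; detection: luminescence of leftover ATP; evaluation: % inhibition; control set: DMSO-only wells as low control; replicates: singlicate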
TbMetRS confirm = confirmation of Trypanosoma brucei MetRS inhibitors; shares compounds with TbMetRS inhib; T. brucei MetRS enzyme, luminescence (ATP depletion); inhibition, % at 11.9 µM; 1,400 tested, 93% active; in the data active means inhibition above about 7%
Jurkat cytotox = counter-screen for T. brucei MetRS inhibitors: Jurkat cell cytotoxicity. inhibition, % at 8.3 µM. Jurkat cells viability, ATP luminescence. AID 624413. 1,400 tested, 12% active. shares compounds with TbMetRS inhib; in the data active means inhibition above about 15%;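 further: 0% = vehicle and 100% = reference inhibitor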
Tb MetRS inh FP = inhibits T. brucei methionyl tRNA synthetase in orthogonal FP test; 1,400 tested, 44% active; shares compounds with TbMetRS inhib; inhibition, % at 11.9 µM; AID 651607; purified T. brucei MetRS, fluorescence polarization; in the data active means inhibition above about 17%;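 further: 0% = vehicle wells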
An asterisk follows results filed as active.

Nc1cc2nc[nH]c2cc1N was read as PLC-beta3 inh -93.6, HGIII-sPLA2 inh -4.1, PLCg1 inh -70.4, DAGLB inhibitor 2.0, TbMetRS inhib 6.3*, TbMetRS confirm 10.0*, Jurkat cytotox -7.1 and Tb MetRS inh FP 3.8.
COc1ccc(C(=O)NC(=S)NNC(=O)c2cnccn2)cc1 was read as PLC-beta3 inh 1.5, HGIII-sPLA2 inh 3.6, PLCg1 inh 2.1, DAGLB inhibitor 0.4 and TbMetRS inhib -0.2.
For COc1ccc(Cl)cc1N1CC(c2nc3ccccc3[nH]2)CC1=O (stereo not given) the results were PLC-beta3 inh -1.2, HGIII-sPLA2 inh -6.3, PLCg1 inh 2.7, DAGLB inhibitor -0.3, TbMetRS inhib 5.7*, TbMetRS confirm 10.1*, Jurkat cytotox 12.1 and Tb MetRS inh FP 5.0.
`CCCCOCC1CN(CCCC)S(=O)(=O)c2c(cccc2N2CCCCC2)O1` (stereo not given) gave PLC-beta3 inh 0.5, HGIII-sPLA2 inh 10.5 and PLCg1 inh 2.0.
`COc1cccc(C2c3[nH]c4ccccc4c3C[C@H]3C(=O)N(c4ccccc4C(=O)N4CCCC4C(=O)O)C(=O)N23)c1` (stereo not given in full) gave PLC-beta3 inh -37.5, HGIII-sPLA2 inh -20.7, PLCg1 inh -32.8, DAGLB inhibitor 4.0, TbMetRS inhib 6.4*, TbMetRS confirm 15.8*, Jurkat cytotox -0.7 and Tb MetRS inh FP 4.2.
For Cc1ccc2[nH]cc(S(=O)(=O)c3ccc(F)cc3)c(=O)c2c1 the results were PLC-beta3 inh -13.9, HGIII-sPLA2 inh 16.8, PLCg1 inh 0.3, DAGLB inhibitor -3.5, TbMetRS inhib 28.6*, TbMetRS confirm 41.1*, Jurkat cytotox -0.2 and Tb MetRS inh FP 15.7.
For COc1ccc2[nH]cc(C(=O)CN3CCN(C(=O)c4ccco4)CC3)c2c1 the results were PLC-beta3 inh -14.7, HGIII-sPLA2 inh -3.0, PLCg1 inh -9.6, DAGLB inhibitor 2.1, TbMetRS inhib 6.4*, TbMetRS confirm 3.6, Jurkat cytotox -5.1 and Tb MetRS inh FP -4.3.
`Cc1cc2c(nc1C)CCCN2S(=O)(=O)c1c(C)noc1C` gave PLC-beta3 inh -8.3, HGIII-sPLA2 inh 12.8 and PLCg1 inh -2.8.
For C/C(CC(=O)Nc1cccc(Br)c1)=N\NC(=O)c1ccc(O)cc1O the results were PLC-beta3 inh -17.5, HGIII-sPLA2 inh -16.1, PLCg1 inh -2.4, DAGLB inhibitor -3.7, TbMetRS inhib 27.0*, TbMetRS confirm 98.4*, Jurkat cytotox 1.3 and Tb MetRS inh FP 80.2*.
`CC1CCC2(CC1)CCN(CCCOC(=O)Nc1cccc(F)c1)C2=O` (stereo not given) gave PLC-beta3 inh 3.2, HGIII-sPLA2 inh -4.3 and PLCg1 inh 1.9.
For Cc1ccccc1NC(=O)N(CCc1nc2ccccc2[nH]1)Cc1ccccc1 the results were PLC-beta3 inh -0.3, HGIII-sPLA2 inh -8.4, PLCg1 inh -1.0, DAGLB inhibitor -1.2, TbMetRS inhib 7.0*, TbMetRS confirm 13.8*, Jurkat cytotox 13.5 and Tb MetRS inh FP 4.1.
Screening O=C(CSc1ccc(-c2nc3ccccc3[nH]2)cn1)N1CCN(C(=O)c2ccco2)CC1 returned PLC-beta3 inh -33.8, HGIII-sPLA2 inh -0.7, PLCg1 inh -20.0, DAGLB inhibitor 2.3, TbMetRS inhib 7.8*, TbMetRS confirm 14.7*, Jurkat cytotox 15.2* and Tb MetRS inh FP 12.3.
`O=C(NCC(c1ccco1)N1CCN(c2ccccc2F)CC1)C(=O)NC1CC1` (stereo not given) gave PLC-beta3 inh -4.8, HGIII-sPLA2 inh 9.0, PLCg1 inh 0.2, DAGLB inhibitor 2.8 and TbMetRS inhib -0.3.
Screening Cn1c(NCc2cc(Br)ccc2O)nc2ccccc21 returned PLC-beta3 inh 3.8, HGIII-sPLA2 inh -5.4, PLCg1 inh 5.3, DAGLB inhibitor 0.8, TbMetRS inhib 41.3*, TbMetRS confirm 57.6*, Jurkat cytotox 6.1 and Tb MetRS inh FP 24.4*.
For COc1ccc(N2CCN(C3CC(=O)N(Cc4ccccc4)C3=O)CC2)cc1 (stereo not given) the results were PLC-beta3 inh -9.3, HGIII-sPLA2 inh 2.4, PLCg1 inh -0.8, DAGLB inhibitor 1.8 and TbMetRS inhib -0.5.
O=C(NCCc1ccc(Cl)cc1)Nc1ccc(Cl)cc1 was read as PLC-beta3 inh -5.3, HGIII-sPLA2 inh -0.8, PLCg1 inh 1.3, DAGLB inhibitor -12.2, TbMetRS inhib 71.3*, TbMetRS confirm 68.8*, Jurkat cytotox 4.0 and Tb MetRS inh FP 54.5*.
`Cc1ccc(NC(=O)c2ccc(-n3cncn3)c([N+](=O)[O-])c2)cc1` gave PLC-beta3 inh 3.4, HGIII-sPLA2 inh 0.4, PLCg1 inh 4.2, DAGLB inhibitor 1.9, TbMetRS inhib 27.1*, TbMetRS confirm 46.0*, Jurkat cytotox -0.1 and Tb MetRS inh FP 15.2.
CCN(CC)S(=O)(=O)c1ccc(OC)c(NC(=O)COc2ccc3c(C)cc(=O)oc3c2)c1 was read as PLC-beta3 inh -22.1, HGIII-sPLA2 inh 8.8, PLCg1 inh -19.8, DAGLB inhibitor 1.4 and TbMetRS inhib 0.0.
For O=C(Cn1c(CO)nc2ccccc21)NCc1ccc2c(c1)OCO2 the results were PLC-beta3 inh -6.6, HGIII-sPLA2 inh -4.0, PLCg1 inh 1.7, DAGLB inhibitor 1.3 and TbMetRS inhib 3.2.
Screening Nc1ccccc1Nc1cc(-c2ccccc2)[nH]n1 returned PLC-beta3 inh -37.0, HGIII-sPLA2 inh -5.5, PLCg1 inh -13.4, DAGLB inhibitor 0.2, TbMetRS inhib 5.8*, TbMetRS confirm 4.7, Jurkat cytotox 96.2* and Tb MetRS inh FP -4.1.
`O=Cc1cn(-c2ccccc2)nc1-c1ccccc1` gave PLC-beta3 inh -4.6, HGIII-sPLA2 inh 0.3, PLCg1 inh -0.8, DAGLB inhibitor -7.1 and TbMetRS inhib -0.3.
`COc1cc(NC(C)=O)c2ncccc2c1[N+](=O)[O-]` gave PLC-beta3 inh 0.4, HGIII-sPLA2 inh -3.0, PLCg1 inh 2.8, DAGLB inhibitor -3.8, TbMetRS inhib 11.5*, TbMetRS confirm 22.7*, Jurkat cytotox -5.8 and Tb MetRS inh FP 3.4.
`O=C(N/N=C/c1ccncc1)c1cc2ccccc2cc1O` gave PLC-beta3 inh -21.2, HGIII-sPLA2 inh -6.7, PLCg1 inh -6.0, DAGLB inhibitor 0.7 and TbMetRS inhib -0.2.
`COc1ccc2[nH]c3c(NCCC4=CCCCC4)ncnc3c2c1` gave PLC-beta3 inh -268.6, HGIII-sPLA2 inh -42.8, PLCg1 inh -157.3, DAGLB inhibitor 1.5, TbMetRS inhib 17.8*, TbMetRS confirm 39.9*, Jurkat cytotox 51.5* and Tb MetRS inh FP 30.8*.
For CN1CC(=O)N2C(c3ccc(Cl)cc3)c3[nH]c4ccccc4c3C[C@H]2C1=O (stereo not given in full) the results were PLC-beta3 inh -7.1, HGIII-sPLA2 inh -9.7, PLCg1 inh 0.4, DAGLB inhibitor 4.5, TbMetRS inhib 7.2*, TbMetRS confirm 17.9*, Jurkat cytotox 42.6* and Tb MetRS inh FP 0.0.
